These results are taken from ChEMBL document CHEMBL1124690, “Synthesis and antitumor activity of fused tetracyclic quinoline derivatives. 1” (J Med Chem, 1989).

Converted amounts (≈) assume the structure as drawn. The source made the active and inactive calls. The calls are words filed in the database; no cut-off is given here. Some results are limits rather than exact numbers.

Experiment [1] concerns P388. Description: Median survival time per control mice with leukemia P388 at 400 mg/kg dose injected intraperitoneally. Type of experiment: functional, Mus musculus. The following applies: route intraperitoneal. Summed up: (§1)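 CD2F1 mice (six per group) implanted ip with 10⁶ P388 leukemia cells. Drug dissolved in 0.9% NaCl with a drop of Tween 80, given ip once daily on days 1 and 5. % T/C = median survival time treated/control × 100.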

The nature of experiment [2]: Inhibition of KB cell growth in vitro. The conditions noted are these: Homo sapiens. It counts as functional, cell-based. Summed up:
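KB clonal cells in Eagle's MEM with 10% calf serum, 37 °C, 5% CO2; seeded 2100 cells/cm², medium changed at 24 h, then graded drug 0.3–100 µg/mL for 48 h, duplicate dishes per concentration. Cells trypsinized and counted by Coulter counter; IC50 from log concentration vs growth rate (% of control).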

The nature of experiment [3]: Percent fluorescence of the ethidium bromide-DNA complex. Summed up: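 Ethidium displacement: ethidium bromide 3 µM and calf thymus DNA 20 µM in Hepes 2 mM, EDTA 10 µM, NaCl 9.4 mM, pH 7.0; drug 10 µM. Excitation 564 nm filter, emission 595 nm. Fluorescence with drug as % of drug-free control; mean ± SE of three experiments.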
The test system of experiment [4] is P388. Description: Median survival time per control mice with leukemia P388 at 12.5 mg/kg dose injected intraperitoneally. The following applies: route intraperitoneal. Type of experiment: functional, Mus musculus. Summed up:
as §1

Experiment [5] relates to DNA topoisomerase 1 (Bos taurus). Description: Unwinding of DNA observed in a reaction mixture containing PBR322 DNA dimer, calf thymus DNA topoisomerase I, and the drug; + = unwinding was observed at 100 ug/mL.
Experiment [6] concerns P388. Description: Median survival time per control mice with leukemia P388 at 50 mg/kg dose injected intraperitoneally. It counts as functional, Mus musculus. The following applies: route intraperitoneal. Summed up:
as §1

In experiment [7] the test system is P388. Description: Median survival time per control mice with leukemia P388 at 200 mg/kg dose injected intraperitoneally. It counts as functional, Mus musculus. The following applies: route intraperitoneal. In a few lines: as §1
For experiment [8], the system named is P388. Description: Median survival time per control mice with leukemia P388 at 25 mg/kg dose injected intraperitoneally. Type of experiment: functional, Mus musculus. The following applies: route intraperitoneal. In a few lines:
as §1

The test system of experiment [9] is P388. Description: Median survival time per control mice with leukemia P388 at 100 mg/kg dose injected intraperitoneally. The conditions noted are these: route intraperitoneal. Type of experiment: functional, Mus musculus. In a few lines:
as §1

Experiment [10] has as its system DNA topoisomerase II (Bos taurus). Description: Activity of the topoisomerase II dependent DNA cleavage; Active.
The test system is the same in experiment [11]. Description: Activity of the topoisomerase II dependent DNA cleavage; (-) = Inactive.
Experiment [12] concerns DNA topoisomerase 1 (Bos taurus). Description: Unwinding of DNA observed in a reaction mixture containing PBR322 DNA dimer, calf thymus DNA topoisomerase I, and the drug; ++ = unwinding was observed at 25 ug/mL.
The test system of experiment [13] is P388. Description: Median survival time per control mice with leukemia P388 at 400 mg/kg dose injected a dose of 400 mg/kg. Type of experiment: functional, organism-based. The following applies: Mus musculus. Summed up: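 CD2F1 mice (six per group) given 10⁶ P388 cells ip; drug in 0.9% NaCl with a drop of Tween 80, ip on days 1 and 5. Activity as % T/C of median survival time, treated vs control.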

Experiment [14] in a line: Median survival time per control animal with colon 38 carcinoma cells at 35 mg/kg dose injected intraperitoneally on day 1,8,15,22. It counts as functional, Mus musculus. The following applies: route intraperitoneal. In a few lines:
(§2)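 Colon 38 inoculated sc as a 1 × 1 × 1 mm³ fragment into B6D2F1 mice; drug dosed ip on days 1, 8, 15 and 22. Result expressed as % T/C of median survival time, treated versus control.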

The nature of experiment [15]: Median survival time per control animal with colon 38 carcinoma cells at 12.5 mg/kg dose injected intraperitoneally on day 1,8,15,22. It counts as functional, Mus musculus. The following applies: route intraperitoneal. Summed up:
as §2

Experiment [16] is described as follows: Median survival time per control animal with colon 38 carcinoma cells at 25 mg/kg dose injected intraperitoneally on day 1,8,15,22. The following applies: route intraperitoneal. Type of experiment: functional, Mus musculus. In a few lines:
as §2

Experiment [17] deals with M5076. Description: Median survival time per control animal with M5076 cells at 12.5 mg/kg dose injected intraperitoneally on day 1,5,9. It counts as functional, Mus musculus. The conditions noted are these: route intraperitoneal. In a few lines: (§3)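 B6D2F1 mice inoculated ip with 10⁶ M5076 fibrosarcoma cells; drug given ip on days 1, 5 and 9. Activity read as % T/C, ratio of median survival time of treated to control group.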

Experiment [18] has as its system M5076. Description: Median survival time per control animal with M5076 cells at 6.3 mg/kg dose injected intraperitoneally on day 1,5,9. Type of experiment: functional, Mus musculus. The following applies: route intraperitoneal. Summed up: as §3
In experiment [19] the test system is M5076. Description: Median survival time per control animal with M5076 cells at 3.1 mg/kg dose injected intraperitoneally on day 1,5,9. It counts as functional, Mus musculus. The conditions noted are these: route intraperitoneal. Summed up:
as §3

Experiment [20] has as its system B16. Description: Median survival time per control animal with B16 cells at 25 mg/kg dose injected intraperitoneally on day 1,5,8. Type of experiment: functional, Mus musculus. The conditions noted are these: route intraperitoneal. In a few lines: (§4)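 Female-unspecified B6D2F1 mice inoculated ip with 0.5 mL of 10% homogenate (Hank's saline) of subcutaneous B16 melanoma. Drug given ip on days 1, 5 and 8. % T/C = median survival time of treated over control group.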

The subject of experiment [21] is M5076. Description: Median survival time per control animal with M5076 cells at 25 mg/kg dose injected intraperitoneally on day 1,5,9. It counts as functional, Mus musculus. The conditions noted are these: route intraperitoneal. In a few lines:
as §3

For experiment [22], the system named is B16. Description: Median survival time per control animal with B16 cells at 6.3 mg/kg dose injected intraperitoneally on day 1,5,8. Type of experiment: functional, Mus musculus. The following applies: route intraperitoneal. In a few lines: as §4
The test system of experiment [23] is B16. Description: Median survival time per control animal with B16 cells at 12.5 mg/kg dose injected intraperitoneally on day 1,5,8. The following applies: route intraperitoneal. Type of experiment: functional, Mus musculus. Summed up:
as §4

The nature of experiment [24]: Median survival time per control animal with colon 38 carcinoma cells at 6.3 mg/kg dose injected intraperitoneally on day 1,8,15,22. It counts as functional, Mus musculus. The following applies: route intraperitoneal. In a few lines:
as §2

Experiment [25] has as its system M5076. Description: Median survival time per control animal with M5076 cells at 50 mg/kg dose injected intraperitoneally on day 1,5,9. The following applies: route intraperitoneal. Type of experiment: functional, Mus musculus. In a few lines: as §3
Experiment [26] deals with DNA topoisomerase II (Bos taurus). Description: Activity of the topoisomerase II dependent DNA cleavage; Inactive.
Experiment [27] relates to P388. Description: Median survival time per control mice with leukemia P388 at 10 mg/kg dose injected intraperitoneally. It counts as functional, Mus musculus. The following applies: route intraperitoneal. In a few lines: as §1
Experiment [28] relates to P388. Description: Median survival time per control mice with leukemia P388 at 40 mg/kg dose injected intraperitoneally. Type of experiment: functional, Mus musculus. The following applies: route intraperitoneal. In a few lines:
as §1

Experiment [29] concerns P388. Description: Median survival time per control mice with leukemia P388 at 20 mg/kg dose injected intraperitoneally. Type of experiment: functional, Mus musculus. The conditions noted are these: route intraperitoneal. In a few lines: as §1

With `COc1cc(NS(C)(=O)=O)ccc1Nc1c2ccccc2nc2c1oc1ccccc12`, the T/C with P388 [1] amounted to 248%; in the experiment with P388 [4] it was 117%; with P388 [6], 159%; in the experiment with P388 [7], 168%; in the experiment on P388 [8], 125%; in the experiment on P388 [9], 138%. For the same molecule, the IC50 in [2] was less than 0.3 µg/mL. The molecule further had a Fluoroscence in experiment [3] of 81.4%. The Unwinding entry in experiment [5] is given as “unwinding was observed at 100 ug/mL”. The outcome in [10] was Active.

As to `CN(C)CCCNc1c2c(nc3ccccc13)-c1ccccc1C2`, the outcome in experiment [11] was inactive. The molecule also gave an IC50 in experiment [2] of less than 0.3 µg/mL. In [3], the Fluoroscence came out at 5.45%. Moreover, the T/C in the experiment with P388 [4] turned out to be 110%; with P388 [6] it was 101%; in the experiment with P388 [8], 88%.

Regarding `COc1cc(NS(C)(=O)=O)ccc1Nc1c2ccccc2nc2c1sc1ccccc12`, in [12], the Unwinding result is given as “unwinding was observed at 25 ug/mL”. Also, the T/C in the experiment on P388 [1] was found to be 252%; with P388 [4], 138%; in the experiment on P388 [6], 170%; in the experiment with P388 [7], 238%; with P388 [8], 170%; with P388 [9], 166%. In addition, in [2], the IC50 is less than 0.3 µg/mL. Further, the Fluoroscence in experiment [3] turned out to be 79.3%. The result in experiment [10] was Active.

On to `COc1cc(NS(C)(=O)=O)ccc1Nc1c2c(nc3ccccc13)CCSC2`, for which, in the experiment on P388 [13], the T/C entry was “inactive”. This molecule also showed an IC50 in experiment [2] of 46 µg/mL (≈ 111 µM). The Fluoroscence in experiment [3] was determined as 106%.

With `CN(C)CCCNc1c2c(nc3ccccc13)CCCC2`, the T/C entry in the experiment on P388 [13] was “inactive”. Inhibition in experiment [2] was half-maximal at 1.3 µg/mL (≈ 4.59 µM) (IC50). Further, in experiment [3], the Fluoroscence was found to be 82%.

With `CN(C)CCCNc1c2c(nc3ccccc13)CCN(C)C2`, the T/C result with P388 [13] was “inactive”. The same molecule came in with an IC50 in experiment [2] of 14 µg/mL (≈ 46.9 µM).

Take `COc1cc(NS(C)(=O)=O)ccc1Nc1c2ccccc2nc2c3ccccc3n(C)c12`: in the experiment with P388 [13], the T/C result was “inactive”. The molecule also gave an IC50 in experiment [2] of 3.6 µg/mL (≈ 8.06 µM). The Fluoroscence in [3] came to 93.6%.

Regarding `COc1cc(NS(C)(=O)=O)ccc1Nc1c2c(nc3ccccc13)CCN(C)C2`, in the experiment on P388 [13], the T/C result was “inactive”. Further, in [2], the IC50 was more than 100 µg/mL. Further, in experiment [3], the Fluoroscence came to 104%.

In the case of `COc1cc(NS(C)(=O)=O)ccc1Nc1c2c(nc3ccccc13)-c1ccccc1C2`, the T/C is listed as 150% in [14]; 133% in experiment [15]; 138% in experiment [16]; 0% in the experiment on P388 [1]; 184% in the experiment on M5076 [17]; 158% with M5076 [18]. The T/C in the experiment with P388 [4] is recorded as 166%; with P388 [6], 240%; in the experiment with P388 [7] it was 60%; in the experiment with M5076 [19], 193%; in the experiment with B16 [20], 211%; in the experiment with M5076 [21] it was 111%. In addition, the T/C is on record as 184% in the experiment with B16 [22]; 223% with B16 [23]; 217% in the experiment on P388 [8]; 111% in experiment [24]; 92% in the experiment with M5076 [25]; 80% with P388 [9]. Moreover, in experiment [2], the concentration for half-maximal inhibition (IC50) is less than 0.3 µg/mL. The molecule also displayed a Fluoroscence in experiment [3] of 67.6%. In addition, in [10], the result was Active.

With `COc1cc(NS(C)(=O)=O)ccc1Nc1c2c(nc3ccccc13)-c1ccccc1C2C` (centres undefined), the T/C entry with P388 [13] was “inactive”. Further, half-maximal inhibition in experiment [2] (IC50) required 15 µg/mL (≈ 33.7 µM). Moreover, the Fluoroscence in experiment [3] was determined as 95.3%. Besides, the result in experiment [26] was inactive.

In the case of `COc1cc(NS(C)(=O)=O)ccc1Nc1c2ccccc2nc2ccccc12` [AMSACRINE], the T/C with P388 [27] is 174%; with P388 [28] it was 223%; in the experiment on P388 [29], 198%. Further, the IC50 in experiment [2] is less than 0.3 µg/mL. Moreover, in [3], the Fluoroscence amounted to 63.7%.

On to `COc1cc(NS(C)(=O)=O)ccc1Nc1c2c(nc3ccccc13)CCCC2`, for which, in the experiment with P388 [13], the T/C entry is “inactive”. Further, inhibition in [2] was half-maximal at 41 µg/mL (≈ 103 µM) (IC50). Besides, the Fluoroscence in experiment [3] was 93.3%. Besides, in experiment [26], the result was inactive.
